# In ChEMBL document CHEMBL4513216, “Probing the Open Global Health Chemical Diversity Library for Multistage-Active Starting Points for Next-Generation Antimalarials” (ACS Infect Dis, 2020):
# Experiment: Toxicity liver stage against HepG2, at 10uM
# Assay type: cell-based
# Design: test concentration 10 uM, cell line HepG2-A16-CD81EGFP
# Conditions: human, HepG2-A16-CD81EGFP cells; read-out: INHIBITION
# Method in brief: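 Uninfected HepG2-A16-CD81EGFP cells, 3 × 10^3 per well, 1536-well, plated on prespotted compound at 10 μM final, parasite-free screening media added to match infected plates; puromycin 10 μM positive, DMSO 0.5% negative; run in parallel with 48 h PbLuc assay at 37 °C, 5% CO2; viability by CellTiter-Glo luminescence, normalized to controls.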
row,Compound,cytotoxicity at 10 µM [%]
1,O=c1ncn(-c2ccccc2F)c2ncccc12,-2.26
2,CCCN(CCC)C1(Cc2cc(-c3cccc(O)c3)on2)COC1,-1.19
3,O=C(Cc1ccccc1)NC[C@H]1Cn2ccnc2CO1,0.148
4,CC(C)CCc1n[nH]c(C(=O)O)c1Cl,-5.47
5,CC(C)NC(=O)CNC(=O)N1CCc2c([nH]c3ccc(Cl)cc23)C1,7.15
6,COCCN1C[C@@H]2CN(S(=O)(=O)c3cccs3)C[C@@H]2C1=O,0.258
7,Cc1cccc(CN2C[C@@H]3OCCN(C)[C@@H]3C2)n1,1.73
8,COCc1ncn2c1CN(C(=O)Nc1ccccc1)CC2,0.763
9,Cn1cccc1CN1CCc2ncnc(-c3cccnc3)c2CC1,9.03
10,COCCO[C@H]1CCN(C(=O)c2ccco2)[C@H]1Cc1cnn(C)c1,2.4
11,O=C(c1ccccc1)N1CC[C@H]2C[C@@H](c3nccs3)O[C@@H]2C1,-5.44
12,Cc1cccc(CSc2ncc(Br)c(C(=O)O)n2)c1,-9.41
13,Cc1ccc(-c2cc(C(=O)O)sn2)cc1,2.2
14,CNc1nccnc1C1CN(C(=O)c2cc[nH]n2)CCO1 (stereo not drawn),-12.3
15,COCCNC(=O)c1cc(C)nc(C2CCN(C)CC2)n1,-2.48
16,CCC(=O)N1CCC(c2nc3c(c(NC)n2)CN(C)CC3)C1 (stereo not drawn),-3.74
17,O=C(CC1CCCC1)N1CCOC(c2nc(-c3ncccn3)no2)C1 (stereo not drawn),-13.2
18,CNC(=O)Nc1cnc2cc(Cl)ccc2c1O,-30
19,Cc1nccn1-c1cncc(C2CCCN2Cc2cccnc2)n1 (stereo not drawn),-20.4
20,O=C(CSc1nnc(N2CCCC2)s1)NC(=O)Nc1ccccc1,3.59
21,COc1ccccc1C1(CNc2cn[nH]c(=O)c2Cl)CC1,54.8

row,Compound,cytotoxicity at 10 µM [%]
1,CN1CCN(C2CCN(Cc3cn4ccccc4n3)CC2)C1=O,19.1
2,Cc1cccc(N2CCC(NC(C)c3cccs3)CC2)n1 (stereo not drawn),-17.2
3,Cc1[nH]ncc1CCCNC(=O)N1CCN2CCCCC2C1 (stereo not drawn),5.8
4,Cc1ccc(C)c(Oc2ccc(CNC(=O)C3CNC(=O)N3)cn2)c1 (stereo not drawn),0.577
5,Cc1ccc(CN(C)C(=O)CN2CCc3ccccc3C2)o1,-6.9
6,COc1ncnc(N(C)C)c1NC(=O)c1cscc1C,-1.7
7,Cc1ccc(N2CCCC(N(C)c3nn4cc(C)nc4s3)C2)nn1 (stereo not drawn),8.45
8,Cc1nn(C)c(N(C)C)c1CNCc1cccc(Br)c1,-7.98
9,CCOCCNC(=O)Nc1cccc(-c2nccn2C)c1,-3.26
10,CC(=O)N1CCN(C(=O)C(C)OCC(F)(F)F)CC1 (stereo not drawn),-10.8
11,Cc1cccc(C(=O)N2CCN(c3ccccc3F)CC2)n1,1.83
12,COC(=O)C(C)(C)NC(=O)C1CC(=O)N(CC(C)C)C1 (stereo not drawn),-152
13,N#Cc1ncn(CCC(=O)Nc2cc(Cl)ccc2Cl)n1,-161
14,Clc1cncc(N2CCCC2c2nnc3n2CCCCC3)n1 (stereo not drawn),-7.44
15,CCC(NC(=O)Nc1ccc(OC)c(C)c1)c1noc(C)n1 (stereo not drawn),-12
16,O=C(Nc1cc(C2CCOCC2)[nH]n1)c1cscn1,-7.84
17,CN(C(=O)CCOc1ccccc1)C1CCN(CC2CCOC2)CC1 (stereo not drawn),-7.7
18,c1cnc(N2CCC(NCc3cnc(C4CCC4)s3)CC2)nc1,4.24
19,Cc1cc2c(cc1C)C(NC1CC1)CCCO2 (stereo not drawn),4.57
20,CC(C)S(=O)(=O)Cc1cccc(NC(=O)c2ccc[nH]2)c1,-0.118
21,CC(C)c1nc(C2CCCN2c2cnc3ccccc3n2)no1 (stereo not drawn),-3.13

row,Compound,cytotoxicity at 10 µM [%]
1,Cc1csc2ncc(-c3ccnc(N4CCC[C@@H]4CO)n3)c(=O)n12,-11.3
2,CCCn1ncnc1C(C)NC(=O)C1CCN(C(=O)C2CC2)CC1 (stereo not drawn),-147
3,COc1ccccc1[C@@H]1CN(Cc2ccncc2)C[C@H]1C(=O)O,-4.23
4,COc1cc2c(cc1CN1CCC3(CCCN(C)C3=O)C1)OCCO2 (stereo not drawn),6.33
5,CC(C)(CN1CCC2(CCNCC2)CC1)N1CCOCC1,-148
6,Cc1nn(CCN2CCSCC2)cc1CNCC1CC1,-7.03
7,CC(=O)N1CCN(C(=O)c2snnc2C)[C@H]2CS(=O)(=O)C[C@H]21,-0.145
8,Cc1cccc(CN2C(=O)OCC2CO)c1F (stereo not drawn),-2.13
9,Cc1c(C(=O)N2CCC(O)(CN(C)C)C2)c2cc(O)ccc2n1C (stereo not drawn),-120
10,O=C(NCc1csc(-c2cccs2)n1)C1NCCc2[nH]cnc21 (stereo not drawn),-0.798
11,Cc1cnc(N2CCCC3(CCOCC3)C2)nc1,-116
12,CC(C)C[C@H]1CN(c2nc3c(cc2C(N)=O)CCC3)CC[C@@]1(C)O,-4.51
13,O=C(CC1COCCN1)N1CCCN(C2Cc3ccccc3C2)CC1 (stereo not drawn),-139
14,O=C(c1scc2c1OCCO2)N1CCOC(Cc2cccc(F)c2)C1 (stereo not drawn),4.78
15,CCn1c(Cn2cncn2)nnc1C1CCN(Cc2ccncc2)CC1,12.3
16,Cc1cc(F)ccc1OC1(C(=O)O)CCN(Cc2ccncc2)CC1,-8.31
17,Cc1ccc([C@@H]2CN(S(=O)(=O)C(C)C)C[C@H]2N(C)C)cc1,-0.368
18,NC(=O)CSc1nccc(-c2ccc3c(c2)OCO3)n1,-7.38
19,Cc1nc(C)c(CN2CCC(N(C)Cc3nnc(C4CC4)o3)C2)s1 (stereo not drawn),-4.18
20,Cc1nc(C(C)C)sc1C(=O)NCCn1nc2ccccn2c1=O,-12
21,NC(=O)C1CN(C(=O)Nc2ccc(SC(F)(F)F)cc2)CCO1 (stereo not drawn),-12.9

row,Compound,cytotoxicity at 10 µM [%]
1,COc1c(C2CCCN2Cc2nc(-c3ccco3)no2)c(C)nn1C (stereo not drawn),-10.2
2,COc1ccnc(N2CCN(C(=O)c3ccn(C)c(=O)c3)CC2)n1,-13.7
3,COc1c(CNCc2cccc(Cn3cncn3)c2)c(C)nn1C,-11.2
4,Cc1nn(CC(C)C)c(N(C)C)c1CNCc1ccccc1CO,-15.2
5,Cc1nn(C)c(N(C)C)c1CNCCS(C)(=O)=O,-17.4
6,CN(Cc1ccc(F)cc1)C(=O)NCc1nnc2n1CCC2,-17.8
7,COc1ccc(-c2cnc(CN3CCCC3Cn3cccn3)o2)cc1 (stereo not drawn),-5.71
8,CC(C)c1noc(CCC(=O)NCC2CCC(C(N)=O)CC2)n1 (stereo not drawn),-31.6
9,CCS(=O)(=O)c1ccccc1C(=O)N1CCCC(n2cccn2)C1 (stereo not drawn),-29.9
10,CCCc1nc(CN2CCc3c(ncn3C3CC3)C2)cs1,-0.0225
11,CCCc1nc(C)c(C(=O)NCCN2CCCCC2)s1,-0.906
12,Cc1noc(C2CCCN(C(=O)c3ccc(F)cc3F)C2)n1 (stereo not drawn),2.01
13,O=C(c1ccccn1)N1CCC(Nc2cccnn2)CC1,-0.121
14,Cc1cnn(CC2CCCCN2Cc2cc(C)on2)c1 (stereo not drawn),-5.36
15,Cc1nc(C)n(CC2CCCCN2CCC(=O)Nc2cc(C)on2)n1 (stereo not drawn),-2.86
16,CNC(=O)[C@@H](c1ccccc1OC)N1CCC[C@H]1C(=O)NC(C)(C)C,-6.67
17,CCS(=O)(=O)N1CCCC2(CCCN2Cc2cccc(F)c2)C1 (stereo not drawn),-141
18,O=C(c1ccccc1)N1CCC2(CCCN2c2ncccn2)CC1,-127
19,CN(C)S(=O)(=O)N1C[C@@H]2C[C@H](C(=O)Nc3ccccc3)[C@H](C1)O2,5.86
20,O=C(Nc1ccc(F)cc1)N1C[C@@H]2CC[C@H]1CN(Cc1cccnc1)C2,-13.4
